Measurements taken from ChEMBL document CHEMBL1134593, “Acyclic and cyclopropyl analogues of adenosine bisphosphate antagonists of the P2Y1 receptor: structure-activity relationships and receptor docking” (J Med Chem, 2001).

Columns and labels:
P2Y purinoceptor 1 = P2Y purinoceptor 1 (Meleagris gallopavo, UniProt P49652); test: Inhibitory concentration against P2Y1 receptor in turkey erythrocyte membranes; type: cell membranes
How it was run: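 Turkey erythrocytes labeled 18–24 h at 37 °C with 2-[3H]myo-inositol in inositol-free DMEM, then lysed hypotonically (5 mM sodium phosphate pH 7.4, 5 mM MgCl2, 1 mM EGTA) to give ghosts. Phospholipase C assayed in Hepes pH 7.0 buffer with 1 μM GTPγS, antagonist and 30 nM 2-MeSADP, 5 min at 30 °C. Total [3H]inositol phosphates quantified by anion exchange.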

[1] = target: P2Y purinoceptor 1 (Meleagris gallopavo) (UniProt P49652); test: In vitro antagonist activity against turkey P2Y1 receptor, expressed as percent of maximal inhibition at 100 uM; type: functional; design: scale not given: the % may be the effect or the level left
Chain of P2Y purinoceptor 1 (Meleagris gallopavo) (P49652 whole entry): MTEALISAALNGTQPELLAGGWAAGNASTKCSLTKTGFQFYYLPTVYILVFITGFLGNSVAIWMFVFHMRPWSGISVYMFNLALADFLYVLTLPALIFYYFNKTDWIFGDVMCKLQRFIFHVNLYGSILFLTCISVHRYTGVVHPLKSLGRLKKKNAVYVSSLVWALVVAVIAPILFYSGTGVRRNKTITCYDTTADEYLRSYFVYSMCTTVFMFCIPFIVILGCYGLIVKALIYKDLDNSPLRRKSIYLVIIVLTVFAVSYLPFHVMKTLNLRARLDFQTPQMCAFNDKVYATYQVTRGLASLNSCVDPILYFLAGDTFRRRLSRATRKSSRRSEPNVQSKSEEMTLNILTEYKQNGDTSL

Chain of P2Y purinoceptor 1 (P49652 whole entry): as above

| IC50 (P2Y purinoceptor 1) [µM] | Activity [1] [%] | Compound |
| --- | --- | --- |
| 7.86 | 100 | CNc1nc(Cl)nc2c1ncn2C[C@H](COP(=O)(O)O)OP(=O)(O)O |
| 1.9 | 100 | CNc1nc(Cl)nc2c1ncn2CC1CC1(COP(=O)(O)O)COP(=O)(O)O (stereo unspecified) |
| 2.36 | 100 | CNc1nc(Cl)nc2c1ncn2C1CC1(COP(=O)(O)O)COP(=O)(O)O (stereo unspecified) |
| 0.23 | 100 | CNc1nc(Cl)nc2c1ncn2CC(COP(=O)(O)O)COP(=O)(O)OP(=O)(O)O (stereo unspecified) |
| 1.09 | 100 | CNc1ncnc2c1ncn2CC(COP(=O)(O)O)COP(=O)(O)O |
| 22.6 | 68 | CNc1nc(Cl)nc2c1ncn2CC(CO)COP(=O)(O)O (stereo unspecified) |
| 4.56 | 100 | CNc1nc(Cl)nc2c1ncn2C(COP(=O)(O)O)COP(=O)(O)O |
| 1.6 | 100 | CNc1ncnc2c1ncn2CCC(COP(=O)(O)O)COP(=O)(O)O |
| 0.48 | 100 | CNc1nc(Cl)nc2c1ncn2CC(COP(=O)(O)O)COP(=O)(O)O |
| 2.04 | 100 | CNc1nc(Cl)nc2c1ncn2CC(CCOP(=O)(O)O)CCOP(=O)(O)O |
| 0.84 | 99 | CNc1nc(Cl)nc2c1ncn2CCC(COP(=O)(O)O)COP(=O)(O)O |
| 37.6 | 65 | CNc1nc(Cl)nc2c1ncn2CC(COC(C)=O)COP(=O)(O)O (stereo unspecified) |
| 2.7 | 100 | CNc1nc(Cl)nc2c1ncn2CC1[C@H](COP(=O)(O)O)[C@H]1COP(=O)(O)O (stereo partly specified) |
| 31 | 78 | CNc1nc(Cl)nc2c1ncn2CC(COP(=O)(O)O)COP(=O)(OC)OC (stereo unspecified) |
| 2.17 | 100 | CNc1nc(Cl)nc2c1ncn2C[C@@H]1[C@H](COP(=O)(O)O)[C@@H]1COP(=O)(O)O |
| 1.74 | 100 | CNc1nc(Cl)nc2c1ncn2C[C@H]1[C@H](COP(=O)(O)O)[C@@H]1COP(=O)(O)O |
| 1.47 | 100 | CNc1nc(Cl)nc2c1ncn2C[C@@H](COP(=O)(O)O)OP(=O)(O)O |
| 2.1 | 100 | CNc1nc(Cl)nc2c1ncn2CC=C(COP(=O)(O)O)COP(=O)(O)O |
